# DENV2 CPE: inhibitors of DENV2 cytopathic effect; DENV2-infected cells, cytopathic effect rescue, plate reader; CPE inhibition, % at 9.99 µM; 350,000 tested, 1.7% active; in the data active = CPE inhibition above about 20%, passing the limit was not always enough; inconclusive = no clear call, values can overlap the other calls; tested in BHK-21 cells;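 note: 0% = median of neutral control wells and 100% = median of positive control wells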
# PfHsp90 yeast 2: growth inhibition of yeast expressing Plasmodium Hsp90; S. cerevisiae expressing PfHsp90, BacTiter-Glo ATP, 48 h; yeast lacking PDR1 and PDR3 efflux regulators; inhibition, % at 9.4 µM; 310,000 tested, 0.32% active; AID 504621;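 active = every replicate shows inhibition above about 80%, whatever the replicate mean, limit read from the data; inconclusive = mean inhibition reaches the set limit but some replicate falls short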;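 note: 0% = DMSO neutral controls and 100% = 20 µM radicicol positive controls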
# AF4-AF9 inh: blocks AF4 peptide binding to human AF9. AID 651704. inhibition, % at 10 µM. AlphaScreen, biotin-AF4 peptide binding to FLAG-AF9. 350,000 tested, 0.47% active. P42568;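 active = every replicate reaching a set inhibition limit, whatever the replicate mean, cut at about 25% in these data; inconclusive = mean inhibition reaches that limit but some replicates miss it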;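 note: 0% = plate neutral control median and 100% = total signal loss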
# Target sequence (P42568 whole entry, looked up): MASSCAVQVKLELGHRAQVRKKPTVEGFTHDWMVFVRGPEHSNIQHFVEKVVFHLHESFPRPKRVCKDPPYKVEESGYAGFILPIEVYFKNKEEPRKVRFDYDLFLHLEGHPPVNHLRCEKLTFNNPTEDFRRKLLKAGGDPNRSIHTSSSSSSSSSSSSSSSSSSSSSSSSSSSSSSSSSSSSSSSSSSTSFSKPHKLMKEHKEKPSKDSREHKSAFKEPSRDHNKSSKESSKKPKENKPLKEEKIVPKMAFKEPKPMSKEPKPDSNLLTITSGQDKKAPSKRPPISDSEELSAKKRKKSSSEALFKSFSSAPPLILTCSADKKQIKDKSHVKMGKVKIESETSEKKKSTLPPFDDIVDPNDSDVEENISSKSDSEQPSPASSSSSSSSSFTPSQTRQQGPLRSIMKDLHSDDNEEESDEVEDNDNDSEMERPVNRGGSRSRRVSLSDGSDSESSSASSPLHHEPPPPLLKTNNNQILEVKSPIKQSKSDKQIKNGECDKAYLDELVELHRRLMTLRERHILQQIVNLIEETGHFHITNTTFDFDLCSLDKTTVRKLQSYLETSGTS
# Ecoli rRNA inh: inhibits bacterial ribosomal RNA function over humanized ribosomes. E. coli WT GFP vs humanized-ribosome RFP mutants, fluorescence, 24 h; stronger effect = lower value; DMSO median 0, no signal -100. GFP signal change (wild-type ribosome), % (concentration not given with the values). 350,000 tested, 1.6% active. AID 720706;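 active = significant combined selectivity score with lowered wild-type GFP, culture density cut under 30%, mutant RFP and density less affected; inactive = any of these conditions unmet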
# S100A4 MyoIIA: blocks human S100A4 binding to myosin IIA peptide; P26447; S100A4/TAMRA-MyoIIA peptide fluorescence polarization; inhibition, % at 10.7 µM; 360,000 tested, 0.14% active;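 active = mean inhibition of at least 70% across replicates, with every replicate also reaching that level; inconclusive = mean inhibition reaches 70% but some replicates fall short; inactive = mean inhibition below 70%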
# Target sequence (P26447 whole entry, looked up): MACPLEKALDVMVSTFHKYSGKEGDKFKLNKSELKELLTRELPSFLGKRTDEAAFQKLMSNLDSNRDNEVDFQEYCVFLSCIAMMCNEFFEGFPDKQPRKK
#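 assay system = human S100A4 monomer with TAMRA-labelled myosin IIA peptide | also added = labelled myosin peptide probe, 5 nM | incubation = 5 min between mix addition and reading | control set = DMSO and TFP controls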
# Cneo AK release: Cryptococcus neoformans lysis via adenylate kinase release; AID 651654; C. neoformans lysis, adenylate kinase release luminescence, 4 h; normalised: neutral wells 0, clomiphene wells 100; lysis activity, % at 15 µM; 360,000 tested, 0.2% active;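 active = mean lysis activity across replicates of at least 80%, whatever share of replicates individually reach that level; inactive = mean lysis activity below 80%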
#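 Material: C. neoformans cells | Amount: Yeast cell density of 5 × 10^6 cells/mL | Medium: Fresh YPD growth medium | Dosing: Single dose | Times: Static 4 h at 37 °C with compound, 1 h detection | Detection: AK luminescence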
# * = called active by the depositor; ? = inconclusive; . = no result given. In the library only some 3.2% were active in any assay of this set; here they are far more common.
SMILES,DENV2 CPE,PfHsp90 yeast 2,AF4-AF9 inh,Ecoli rRNA inh,S100A4 MyoIIA,Cneo AK release
CNC(=O)C[C@@H]1CC[C@@H]2[C@H](COc3ccc(NS(=O)(=O)c4cccc(F)c4)cc3C(=O)N2C)O1,-3.8,.,-0.9,0.5,-14.5,-1.6
COc1cc2ccccc2nn1,1.6,14.4,-0.2,3.4,-5.4,.
CCC1CN(C(=O)NCc2ccccc2)c2ccccc2O1 (configuration not stated),-1.1,-24.5,-4.0,-21.5*,1.1,0.6
CCCNC(=O)N1CC2(CCN(C(=O)c3cccnc3)CC2)c2c([nH]c3cc(OC)ccc23)[C@H]1CO,-0.8,.,-0.6,-3.6,16.6,.
C[C@H](CO)N1C[C@H](C)[C@@H](CN(C)Cc2ccc(C(F)(F)F)cc2)Oc2ccc(NC(=O)Cc3cn(C)c4ccccc34)cc2CC1=O,12.4,.,-4.4,2.9,-5.6,3.2
COc1ccc2c3c([nH]c2c1)[C@@H](CO)N(C(=O)CN(C)C)CC31CN(Cc2ccccc2Cl)C1,.,.,.,-25.2,.,.
C[C@H]1CN([C@@H](C)CO)C(=O)c2cccc(NC(=O)c3ccc(-c4nccs4)cc3)c2O[C@@H]1CN(C)Cc1ccc(-c2ccccc2)cc1,75.1*,.,3.7,3.1,2.9,-3.6
COc1ccc(-c2nc(CN3CCC(C(=O)N4CCOCC4)CC3)c(C)o2)c(OC)c1,43.6*,-1.8,2.3,13.8,-0.7,0.3
COc1ccc(CN(C)C[C@H]2OCCCC[C@@H](C)Oc3ccc(NC(=O)c4ccccc4)cc3C(=O)N([C@@H](C)CO)C[C@H]2C)cc1,?,.,5.5,0.4,-1.5,5.4
O=C(C[C@@H]1CC[C@H](NS(=O)(=O)c2ccc(F)cc2)[C@@H](CO)O1)NC1CCCCC1,-8.6,.,-2.7,-1.2,20.7,1.5
Cc1ccc(-c2nnc(-n3nc(C)cc3C)c3ccccc23)cc1,.,11.6,.,.,.,.
O=C(CN1C(=O)NC2(CCCc3ccccc32)C1=O)c1ccc(Br)cc1 (configuration not stated),-3.4,4.7,-0.1,-36.1*,-3.3,-1.6
CC[n+]1ccc(/C=C/c2ccc(N(C)C)cc2)c2ccccc21,-0.9,56.5,73.2*,-75.8,42.6,.
Cc1ccc(S(=O)(=O)N2[C@@H](c3ccccc3F)C(C(=O)O)=CC[C@H]2c2ccc3c(c2)OCO3)cc1,-9.0,-7.7,-1.4,-20.9*,-7.9,2.1
COc1ccc(NC(=O)Nc2ccc3c(c2)C(=O)N([C@H](C)CO)C[C@@H](C)[C@H](CN(C)S(=O)(=O)c2ccccc2)OCCCC[C@H](C)O3)cc1,30.1*,.,-1.4,1.8,-8.7,-10.7
C[C@@H]1CN([C@H](C)CO)C(=O)c2cc(NC(=O)Nc3ccc4c(c3)OCO4)ccc2O[C@H]1CN(C)Cc1ccc(Oc2ccccc2)cc1,0.6,.,6.7,3.1,5.5,2.9
CCCC#Cc1ccc([C@@H]2[C@H](CO)N3CCCCN(CC4CCOCC4)C[C@@H]23)cc1,46.4*,.,6.4,6.0,-2.3,-2.5
C[C@@H]1CN([C@@H](C)CO)C(=O)Cc2cc(NS(=O)(=O)c3cccs3)ccc2O[C@H]1CN(C)Cc1ccccc1,-6.2,.,1.8,-2.8,-1.9,7.3
O=C(C[C@@H]1CC[C@@H](NC(=O)NC2CCCCC2)[C@@H](CO)O1)NCc1ccc(F)cc1,39.3*,.,1.1,0.4,1.2,57.1
N#CCCN(CCC#N)C(=O)C1c2ccccc2Oc2ccccc21,8.4,-8.3,-1.6,69.1,131.2*,0.1
C[C@@H]1CCCCO[C@H](CN(C)C(=O)C2CCCCC2)[C@@H](C)CN([C@@H](C)CO)C(=O)c2cc(NC(=O)NC3CCCCC3)ccc2O1,-3.5,.,-2.4,-1.6,?,0.6
Cc1nn(C)cc1NC(=O)C[C@@H]1CC[C@H]2[C@H](COc3ccc(NC(=O)C(C)C)cc3C(=O)N2C)O1,-0.5,.,.,0.8,.,2.2
C[C@@H]1CN([C@@H](C)CO)C(=O)c2cc(NS(=O)(=O)c3cccs3)ccc2O[C@@H]1CN(C)Cc1ccc(-c2ccccc2)cc1,-2.0,.,3.6,0.1,2.5,1.3
CC(C)NC(=O)N[C@@H]1CC[C@@H](CCNC(=O)C2CCCC2)O[C@H]1CO,-0.1,.,0.2,3.7,0.5,1.8
C[C@@H]1CN([C@H](C)CO)C(=O)Cc2cc(NC(=O)C3CCCCC3)ccc2O[C@@H]1CN(C)S(=O)(=O)c1ccc(F)cc1,?,.,-8.9,0.7,3.9,-0.6
SMILES,DENV2 CPE,PfHsp90 yeast 2,AF4-AF9 inh,Ecoli rRNA inh,S100A4 MyoIIA,Cneo AK release
O=C(Nc1ccc(Oc2ccc(Cl)cc2)c(Cl)c1)c1cc(I)cc(I)c1O,42.8*,-6.2,-3.5,.,-0.8,-3.0
COc1ccc2sc(N(CCCN(C)C)C(=O)c3ccc(S(=O)(=O)N4CCCc5ccccc54)cc3)nc2c1,-9.5,.,31.5*,-54.6,5.9,3.1
O=S1(=O)CC(N2CCN(Cc3ccccc3F)CC2)CN1Cc1cn(Cc2cccc(Cl)c2)nn1 (configuration not stated),-2.4,.,0.8,-24.2*,0.6,.
CN(C)CC(=O)N1CC[C@H]2[C@@H]1c1cc(-c3ccccc3F)ccc1N(C)[C@H]2CO,21.5*,.,.,6.2,.,39.4
N=C(N)c1ccc(N=Nc2c(O)ccc3c2[nH]c2ccccc23)cc1,6.2,-3.3,32.1*,-30.5*,-5.1,.
COc1cccc(C(=O)/C=C2\Sc3ccccc3N2C)c1,1.3,7.6,-5.6,-28.5*,-8.3,-6.0
COc1cccc(NC(=O)N[C@H]2C=C[C@H](CC(=O)N3CCN(C)CC3)O[C@H]2CO)c1,-0.3,.,-5.2,2.2,-3.6,.
C[C@H](CO)N1C[C@H](C)[C@H](CN(C)Cc2ccc(C(F)(F)F)cc2)Oc2ccc(NC(=O)Nc3ccc(C(F)(F)F)cc3)cc2CC1=O,63.3*,.,1.9,3.6,-1.9,-0.7
C[C@@H]1CN([C@@H](C)CO)C(=O)c2cc(NC(=O)Cc3ccccc3)ccc2O[C@@H](C)CCCCO[C@@H]1CN(C)C(=O)Nc1ccc2c(c1)OCO2,-5.9,.,-0.9,1.9,0.2,.
CO[C@@H]1CN(C)C(=O)c2cc(NC(=O)C3CCOCC3)ccc2OC[C@H](C)NC[C@@H]1C,7.0,.,-1.4,0.7,4.2,101.7*
C[C@H]1CN([C@@H](C)CO)C(=O)c2cc(NC(=O)Cc3ccccc3)ccc2O[C@@H]1CN(C)C(=O)Nc1ccc(C(F)(F)F)cc1,5.2,.,0.7,-2.4,4.7,2.6
N#Cc1ccc(-c2ccc([C@H]3[C@H](CO)N4CCCCN(C(=O)Nc5ccc(F)cc5)C[C@@H]34)cc2)cc1,48.7*,.,-4.8,-21.1,-2.5,-3.5
O=C(C[C@@H]1CC[C@H]2[C@@H](COC[C@H](O)CN2Cc2cccc(C(F)(F)F)c2)O1)NCc1ccc(Cl)cc1,-2.6,.,0.6,-49.4,1.7,3.7
Cc1cc(OCC(=O)NC(Cc2c[nH]c3ccc(O)cc23)C(=O)O)c2c(C)c(C)c(=O)oc2c1 (configuration not stated),93.6*,30.0,-2.8,-7.3,-7.4,-0.3

# Assay outcomes deposited in PubChem BioAssay by Broad Institute.
